These results are taken from ChEMBL document CHEMBL4513216, “Probing the Open Global Health Chemical Diversity Library for Multistage-Active Starting Points for Next-Generation Antimalarials” (ACS Infect Dis, 2020).

A short description of this series: Toxicity liver stage against HepG2, at 10uM. The series is classed as cell-based. Set-up: test concentration 10 uM, cell line HepG2-A16-CD81EGFP. The note with it: human, HepG2-A16-CD81EGFP cells; read-out: INHIBITION
In short, it runs like this:
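Uninfected HepG2-A16-CD81EGFP cells, 3 × 10^3 per well, 1536-well, plated on prespotted compound at 10 μM final, parasite-free screening media added to match infected plates; puromycin 10 μM positive, DMSO 0.5% negative; run in parallel with 48 h PbLuc assay at 37 °C, 5% CO2; viability by CellTiter-Glo luminescence, normalized to controls.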
Regarding `C[C@@H]1C[C@H]2CN(C(=O)C3=CCCCC3)C[C@H]2O1`, the cytotoxicity at 10 µM turned out to be 7.18%. With `CCNC(=O)CCC(=O)NC(C)Cc1ccccc1Br` (configuration not stated) the figure was -4.99%.

For the compound `CN(Cc1ccccc1)C(=O)CS(=O)(=O)Cc1ccc(Cl)c(Cl)c1`, the cytotoxicity at 10 µM worked out at 0.239%. In the case of `CCCNC(=O)CNC(=O)CCc1ccccc1Br` it was 12.3%.

As to `COc1ccc(CN2CCC3(CC2)C(C(=O)O)CC(=O)N3C)cc1Cl` (configuration not stated), the cytotoxicity at 10 µM was -5.66%. With `Cc1nnc2n1CCN(CCOc1ccccc1)C2` the figure was 2.24%; with `O=C(Cn1nc(-c2ccc(F)cc2)oc1=O)NCc1ccccc1F`, -9.04%. With `COc1ccc(Cl)cc1NCC(=O)NCCc1ccccn1` the figure was -8.26%. `COc1ccccc1C(=O)NCc1n[nH]c(C)n1`: the cytotoxicity at 10 µM is -0.519%. In the case of `CCC(CO)N(Cc1ccccn1)Cc1ccc(-c2ccn[nH]2)s1` (configuration not stated) it was 2.66%; in that of `Cc1c(Cl)cccc1NC(=O)CN(Cc1cccnc1)C(C)C`, 4.77%.

`COC(=O)CCN(CC1CCCO1)C(=O)Cc1ccc(OC)c(OC)c1` (configuration not stated): the cytotoxicity at 10 µM is 4.08%.

Take `CC(C)CCNC(=O)c1csc(NC2CC2)n1`: the cytotoxicity at 10 µM is -0.243%. With `O=C([C@@H]1CCO[C@@H]2CCN(CCc3ccccc3)C[C@@H]21)N1CCCC1` the figure was -3.06%; with `CN(C)CCN1CCCC12CCCN(Cc1ccco1)C2` (configuration not stated), 10.3%. In the case of `CN(C)S(=O)(=O)N1CCN(c2ccnc(N3CCCC3)n2)CC1` it was -13.3%. With `O=C1CCCC2(CCN(C(=O)c3ccccn3)CC2)N1` the figure was 3.03%; with `O=c1c(Cc2ccccc2)c(O)ccn1CCc1ccccc1`, 10.3%. On to `CCc1c(C(=O)O)nnn1-c1cccc(C)c1C`, for which the cytotoxicity at 10 µM was -16.1%. With `CC1(c2ccccc2)CCCN(C(=O)c2ccn3nnnc3c2)C1` (configuration not stated) the figure was 22.6%; with `CCOCCN1CCc2cncnc2C1`, -20.7%.

As to `Cn1ncc2c(N3CCN(C(N)=O)CC3)nc(C3CCCC3)nc21`, the cytotoxicity at 10 µM stood at 18.2%.

Regarding `COCCN(C)C(=O)c1nc2c(s1)CCCN2C(=O)C1CC1`, the cytotoxicity at 10 µM was -143%. With `CCn1cc(NC(=O)C2CCN(Cc3ccccc3C#N)CC2)cn1` the figure was 1.13%. In the case of `O=C(N1CCOCC1)N1CCc2ncnc(NC3CC3)c2CC1` it was -20.9%; in that of `O=c1[nH]c2nc(NCC3CCCO3)ncc2c(=O)n1-c1cccc(F)c1` (configuration not stated), -9.24%. Regarding `O=C(c1cc(Cl)c[nH]1)N(CCCO)Cc1cccnc1`, the cytotoxicity at 10 µM was 7.48%. On to `O=C(c1nc2c(o1)CN(CC1CC1)C2)N1CCCC1`, for which the cytotoxicity at 10 µM is -163%. In the case of `CN(CC(=O)c1ccc2[nH]c(=O)[nH]c2c1)Cc1ccc2c(c1)OCO2` it was 5.34%; in that of `Cn1ccnc1COc1ccc(CSc2nnnn2C)cc1`, -0.613%; in that of `COCCN1CCC2(CC1)CC(NCc1cncn1C)c1ccccc12` (configuration not stated), -8.13%. In the case of `CN(CCCC1CCCO1)C(=O)c1cccc(C#N)c1` (configuration not stated) it was -7.52%; in that of `CC(=O)NCC(=O)N1Cc2nccn2CC(CN2CCCC2=O)C1` (configuration not stated), -76.9%. With `Cc1ncsc1C(=O)NCCSCCCO` the figure was -11.3%. For `O=C(c1ccncc1)N(CCO)Cc1cc(Br)ccc1F`, the cytotoxicity at 10 µM amounted to 10.2%. With `CS(=O)(=O)CCCNC1(c2cccc(Cl)c2)CCCC1` the figure was 0.245%; with `CCn1ccnc1CN1CCN(C(C)C(=O)NC2CCCC2)CC1` (configuration not stated), -4.86%; with `O=C1NCC[C@]12CN(Cc1cccnc1)C[C@H]2c1ccccc1`, -137%.

For `Cc1cnn(CC2CCCCN2C(=O)c2ccc(CN(C)C)cc2)c1` (configuration not stated), the cytotoxicity at 10 µM was -11.4%. With `Cn1ccc2c(C(=O)NCCCS(C)(=O)=O)cccc21` the figure was -0.915%; with `COc1ccc(NC(=O)Cn2cc(-c3ccccc3)ncc2=O)cn1`, -4.73%; with `O=C(NCCCO)c1cc(-c2ccc3c(c2)CCO3)n[nH]1`, -4.24%. In the case of `Cc1cc(Br)oc1C(=O)N1CCN(CC(N)=O)CC1`, the cytotoxicity at 10 µM turned out to be 0.658%. In the case of `O=S(=O)(c1cccnc1)N1CCN(CC(O)c2cccs2)CC1` (configuration not stated) it was -4.21%.

Regarding `Cc1noc(C)c1CNc1cccc(C(=O)N2CCCC(O)C2)c1` (configuration not stated), the cytotoxicity at 10 µM was -6.08%. In the case of `c1cc(C2CCCN2Cc2nnnn2C2CC2)cs1` (configuration not stated) it was -8.86%; in that of `CN(C)c1ccc(C(=O)NCc2csc(Br)c2)cn1`, -4.97%; in that of `CNc1ncc(CN2CCC(CCc3ccccc3)CC2)cn1`, 5.19%.

As to `O=C(NCCNc1ncccn1)C1CCN(c2ncccn2)CC1`, the cytotoxicity at 10 µM is -7.67%. With `CC(NC(=O)CN1CCN(c2cccc(Cl)c2)CC1)c1ccco1` (configuration not stated) the figure was -11.1%; with `CSC1(CNc2ncc(Br)cn2)CCOCC1`, -8.93%; with `Cc1cccc(CN2CC[C@H]3C[C@@H](C)O[C@@H]3C2)n1`, -65.5%. In the case of `CN(Cc1ccncc1)C(=O)Nc1cnn(CC(N)=O)c1` it was -3.07%; in that of `CC(=O)c1c(F)cccc1NC1CCN(C(=O)CC(C)C)CC1`, 22.6%. In the case of `CN(Cc1ccco1)C1CCC12CCN(C(=O)c1ccncc1)CC2` (configuration not stated) it was 2.82%. For `Cc1nn(CCNC(=O)c2cc(C3CC3)[nH]n2)c(C)c1Cl`, the cytotoxicity at 10 µM was -3.73%.

On to `CCCC(=O)N1CCCC(C(=O)c2cnn(-c3ccc(F)cc3)c2N)C1` (configuration not stated), for which the cytotoxicity at 10 µM amounted to 4.67%. Consider `CC(=O)N1[C@H](CN(C)C)C[C@@H]2CN(C(=O)c3occc3C)CC[C@@H]21`, for which the cytotoxicity at 10 µM stood at 0.847%.

For `CCN(CC)c1nc2sc(C(=O)NC(C)(C)C(=O)OC)cc2s1`, the cytotoxicity at 10 µM turned out to be 3.58%. In the case of `CNc1nc2c(s1)C(c1ccccc1Cl)CC(=O)N2` (configuration not stated) it was 2.82%; in that of `CN1CCN(c2ncc3c(=O)n(-c4cccc(F)c4)c(=O)[nH]c3n2)CC1`, -8.85%; in that of `CN(Cc1nccs1)C1CCN(c2ncccn2)CC1`, 10.1%.

For `Cc1cc(C(=O)N2CCC3(CC2)CC(c2cccnc2)C(=O)N3)no1` (configuration not stated), the cytotoxicity at 10 µM was -133%. With `CN1CC[C@]2(CN(C(=O)[C@H]3CCCO3)C[C@H]2c2ccccc2)C1=O` the figure was 8.49%; with `Cc1nc2ccccc2n(Cc2nnnn2C2CC2)c1=O`, -10.3%. With `CCOc1ccc(CC(CNC(=O)c2ccc(C)o2)C(N)=O)cc1` (configuration not stated) the figure was 3.58%; with `CO[C@@H]1CN(C)S(=O)(=O)[C@@]12CCN(Cc1ccccc1)C2`, 3.02%; with `CCN(CC)C(=O)[C@@H]1C[C@@H](NC(=O)c2cccn2C2CC2)CN1C`, -5.94%.

As for `Cc1ccc(C(=O)N2CCC3(CC2)CN(CCN(C)C)C(=O)O3)c(F)c1`, the cytotoxicity at 10 µM amounted to 7.46%.

As to `Cc1cnccc1-n1nc(C(C)C)nc1CCN(C)S(C)(=O)=O`, the cytotoxicity at 10 µM was -4.05%. With `CN(C)C(=O)CN1CCN(c2ncccn2)[C@@H]2CS(=O)(=O)C[C@@H]21` the figure was -3.01%; with `CN(CC(=O)NC1CCOCC1)C1CCCN(c2cccnn2)C1` (configuration not stated), -8.97%.
